# Hits are enriched below; roughly 4.1% of the tested compounds scored in any of these assays.
# KCNK9 block = inhibitors of human KCNK9 two-pore domain potassium channel; HEK293 KCNK9, FluxOR thallium flux fluorescence; hits give low values; B-score at 10 µM; Q9NPC2; actives 1.2% (n = 310,000); AID 488922;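 active = ratio B-score over 3 SD below the library mean, with starting fluorescence within 5 SD of its mean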;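 also: negative B-score means less thallium flux so channel inhibition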
# Target sequence (Q9NPC2 whole entry, looked up, the tested form may be a part): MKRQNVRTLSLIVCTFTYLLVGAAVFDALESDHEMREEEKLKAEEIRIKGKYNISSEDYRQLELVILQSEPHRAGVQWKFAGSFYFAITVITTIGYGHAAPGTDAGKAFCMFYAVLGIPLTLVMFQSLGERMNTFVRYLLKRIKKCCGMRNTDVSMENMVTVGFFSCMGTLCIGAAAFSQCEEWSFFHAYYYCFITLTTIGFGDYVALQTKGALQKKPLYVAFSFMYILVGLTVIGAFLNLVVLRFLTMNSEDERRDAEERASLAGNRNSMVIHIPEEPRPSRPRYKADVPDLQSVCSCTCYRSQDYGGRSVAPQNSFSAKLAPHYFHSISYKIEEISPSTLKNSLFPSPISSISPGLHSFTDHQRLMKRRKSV
# KCNK3 block = human KCNK3 channel inhibition, primary screen; O14649; CHO-KCNK3 thallium flux, FluxOR fluorescence; hits give low values; B-score at 10 µM; actives 0.84% (n = 340,000);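 active = B-score under library mean minus 4 SD, starting fluorescence ratio at most library mean plus 5 SD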;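 also: more negative B-score means stronger inhibition of thallium flux through KCNK3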
# Target sequence (O14649 whole entry, looked up): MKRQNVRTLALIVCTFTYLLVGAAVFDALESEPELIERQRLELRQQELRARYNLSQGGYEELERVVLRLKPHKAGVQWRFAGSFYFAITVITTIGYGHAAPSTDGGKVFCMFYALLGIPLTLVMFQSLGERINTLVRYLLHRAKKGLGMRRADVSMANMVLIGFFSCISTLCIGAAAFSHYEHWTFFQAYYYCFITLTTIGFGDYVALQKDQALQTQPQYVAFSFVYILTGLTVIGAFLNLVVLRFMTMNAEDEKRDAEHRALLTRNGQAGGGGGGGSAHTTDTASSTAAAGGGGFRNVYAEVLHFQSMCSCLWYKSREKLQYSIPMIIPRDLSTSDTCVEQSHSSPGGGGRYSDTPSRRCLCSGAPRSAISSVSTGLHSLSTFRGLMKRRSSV
# KCC2 mod = modulates chloride dependent transport by human KCC2 | KCC2 cells, thallium flux FluoZin-2 fluorescence | Q9H2X9 | actives 2.2% (n = 190,000) | AID 1456 | B-score of Tl+ flux slope (higher = more flux/activation; lower = inhibition) at 10 µM;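 active = thallium flux slope and its plate-corrected score both differing from the plate sample mean at a set confidence after two filtering rounds, in either direction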;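 also: slope of fluorescence scaled to starting intensity during 10 to 20 s after thallium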
# KCNQ1 pot = human KCNQ1 channel potentiation or activation | CHO-K1 KCNQ1, thallium flux FluxOR fluorescence; hits give high values | actives 0.35% (n = 310,000) | P51787 | B-score at 10 µM;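 active = fluorescence ratio B-score, a plate-corrected score, at least three library SD, with initial intensity B-score within 5 SD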
#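 Material: CHO-K1 cells stably expressing KCNQ1. Medium: assay buffer for compound exposure, DMSO matched across wells. Reagent: K+/Tl+ depolarizing stimulus. Compound dosing: single-concentration screen. Times: 37 °C overnight plating, 90-min dark dye load, 20-min compound pretreatment. Technique: FluxOR Tl+ flux fluorescence.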
# hERG rescue = shields human hERG channel from block by proarrhythmic agents; CHO-hERG, FluxOR thallium flux, dofetilide IC70 present; activation (rescue from dofetilide block), less the hit threshold, % at 10 µM; actives 0.51% (n = 310,000); AID 1511;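 active = activation above the mean of controls blocked by dofetilide plus 5 SD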;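 also: thallium influx through hERG after potassium depolarization seen as dye fluorescence rise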
# KCNQ1 block = inhibitors of human KCNQ1 potassium channel; CHO-K1 KCNQ1, FluxOR thallium flux fluorescence; hits give high values; P51787; AID 2642; B-score at 10 µM; actives 1.3% (n = 310,000);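 active = compounds whose thallium flux B-score, printed positive for inhibition, exceeds three library SD while starting fluorescence stays within three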;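 also: channel opened by potassium depolarization with thallium stimulus after 20 min compound exposure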
# KCNK9 inh conf = human KCNK9 inhibitor confirmation; shares compounds with KCNK9 block; HEK293 KCNK9 cells, FluxOR thallium flux fluorescence; inhibition, % at 10 µM; actives 43% (n = 4,900); AID 492992;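 active = thallium signal inhibited by more than 5 SD of the compound-free buffer control wells, on both duplicate plates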
# Kir2-1 spec = tests whether KCNK9 modulators also affect mouse Kir2.1; shares compounds with KCNK9 block; Kir2.1 cells, FluxOR thallium flux fluorescence; inhibition, % at 10 µM; actives 4% (n = 4,900);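 active = thallium signal drop more than 5 SD beyond the mean of the no-compound control wells, seen in both duplicate plates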;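 also: signal is fluorescence rise after thallium addition divided by baseline fluorescence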
# HEK293 Tl ctr = second check of KCNK9 modulator effects in non-induced HEK293 cells. shares compounds with KCNK9 block. FluxOR thallium flux. inhibition, % at 10 µM. AID 492997. actives 40% (n = 4,900);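 active = thallium signal drop beyond 5 SD of the untreated control mean, on both duplicate plates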
# KCNK3 inh conf = confirmation of human KCNK3 two-pore domain potassium channel inhibitors; shares compounds with KCNK3 block; CHO-KCNK3 thallium flux, FluxOR fluorescence; 0% buffer, 100% carvedilol maximal block; ratio percent of control, % at 10 µM; actives 99% (n = 2,400); AID 651638;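 active = ratio percent of control, averaged over triplicates, above buffer control mean plus 5 SD, cut at about 64% in these data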;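 also: ratio is the fluorescence rise from min to max over baseline after thallium stimulus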
# KCNK3 noninduced = counter-screen for KCNK3 inhibitors: effect in non-induced cells; actives 40% (n = 2,400); shares compounds with KCNK3 block; non-induced KCNK3 parental cells, FluxOR thallium flux; hits give low values; thallium flux ratio (lower = more inhibition) at 10 µM;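 active = thallium flux ratio, averaged over three wells, more than 5 SD below the buffer control mean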;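 also: host cells are CHO cells without KCNK3 induction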
# Numbers stand for hits; – = inactive; · = not tested or not shown.
SMILES,KCNK9 block,KCNK3 block,KCC2 mod,KCNQ1 pot,hERG rescue,KCNQ1 block,KCNK9 inh conf,Kir2-1 spec,HEK293 Tl ctr,KCNK3 inh conf,KCNK3 noninduced
CCC(C)(C)n1nnnc1C(c1ccccc1OC)N1CCN(C(=O)c2ccco2)CC1 (stereo not drawn),-14.1,-13.4,·,–,–,–,68.5%,–,36.5%,105.7,–
COc1ccc(CN2C(=O)CSCC2=O)cc1OC,–,–,·,–,–,–,·,·,·,·,·
Nc1ccn(Cc2cccc(F)c2)n1,–,–,–,–,–,–,·,·,·,·,·
COc1ccc(CNCC(O)(c2ccccc2)c2ccc(Cl)cc2)cc1 (stereo not drawn),–,–,–,–,–,–,·,·,·,·,·
CCN(CC)c1ccc(/C=N/N2CCN(Cc3ccccc3)CC2)cc1,–,–,–,–,–,–,–,–,–,·,·
CC(C)CN(CC(C)C)C(=O)c1cccc(S(=O)(=O)N2CCc3ccccc32)c1,-8.84,-9.74,–,–,–,–,40.5%,–,37.0%,111.3,–
CCN(CC)c1ccc(/C=N/N2CCN(Cc3ccc(C)cc3C)CC2)c(O)c1,–,–,–,–,–,–,–,–,–,·,·
C/C(=N\Nc1cc(C)nc(-c2ccccc2)n1)c1cccc([N+](=O)[O-])c1,-10.9,-9.71,–,–,–,–,50.0%,–,32.0%,103.0,–
CC1CN(c2nc3ccccc3nc2SCC(=O)Nc2ccc(F)cc2)CC(C)O1 (stereo not drawn),–,-8.75,·,–,–,–,·,·,·,105.7,0.142
Cc1cccc(-c2nc(CSCC(=O)NCc3cccs3)c(C)o2)c1,–,–,–,–,–,–,–,–,–,·,·
S=C(Nc1ccccc1)N1CCOCCOCCN(C(=S)Nc2ccccc2)CCOCCOCC1,-10.6,-9.08,–,–,–,–,28.5%,–,–,96.0,0.135
COc1ccc(C(CNC(=O)c2cccc(S(=O)(=O)N(C)c3ccccc3)c2)N2CCCC2)cc1 (stereo not drawn),·,–,·,·,·,·,·,·,·,·,·
CCOC(=O)CCSc1nc2c(c(C(F)(F)F)c1C#N)CCC2,–,–,–,–,–,–,–,–,–,·,·
C=CCn1c(SCC(=O)Nc2ccccc2)nc2scc(-c3cccs3)c2c1=O,-11.4,-9.48,–,–,–,–,35.0%,–,33.5%,113.7,–
O=c1c2ccccc2[nH]c(=S)n1Cc1ccccc1,–,–,·,–,–,–,·,·,·,·,·
O=C(Nc1cccc(-c2cn3ccccc3n2)c1)c1ccccc1,–,-11.7,–,–,–,–,·,·,·,112.0,–
C=C1C(=O)c2sccc2C(c2ccc(OC)c(OC)c2)C1COC(C)=O (stereo not drawn),·,–,·,·,·,·,·,·,·,·,·
CCOC(=O)c1cc(-c2ccc(Cl)cc2)nc2c1c(C)nn2CCC#N,-13,-9.3,–,–,–,–,52.5%,–,31.5%,124.7,0.131
Cc1ccc(C)c(N2CCN(C(=O)CCS(=O)(=O)c3ccc4c(c3)oc(=O)n4C)CC2)c1,–,–,·,–,–,–,–,–,–,·,·
C=CCN1C(=O)c2ccc(C(=O)N(CCC)CC(=O)Nc3ccccc3C)cc2C1=O,–,–,·,–,–,–,·,·,·,·,·
COc1nc(N2CCCCCC2)nc(N2CCCCCC2)n1,-10.9,–,–,–,–,–,–,–,53.5%,99.0,–
Cc1ccc(C(=O)c2c(NC(=O)c3ccccc3C)sc(C)c2C)cc1,–,–,·,–,–,–,–,–,–,·,·
CC1(C)CC(=O)C2=C(C1)N=C1c3ccccc3C(=O)C1C2c1ccc(Cl)cc1 (stereo not drawn),-11.7,-15.2,·,–,–,–,55.0%,–,40.0%,122.3,0.141
O=C(Oc1ccc2ccccc2c1Br)N1CCCCCC1,-12.2,–,–,–,–,–,68.0%,–,36.0%,108.3,–
O/N=C(\c1ccc(Cl)cc1Cl)c1ncc(C(F)(F)F)cc1Cl,-13.3,-9.8,–,–,–,–,61.5%,–,44.0%,97.0,0.136
SMILES,KCNK9 block,KCNK3 block,KCC2 mod,KCNQ1 pot,hERG rescue,KCNQ1 block,KCNK9 inh conf,Kir2-1 spec,HEK293 Tl ctr,KCNK3 inh conf,KCNK3 noninduced
O=C(CN1CCN(C(=O)CNC(=O)c2ccc3c(c2)OCO3)CC1)Nc1ccc(F)cc1,·,–,·,·,·,·,·,·,·,·,·
CC(C)CN(Cc1cc(=O)oc2cc(-c3ccccc3)c(O)cc12)CC(C)C,-10.3,–,–,–,–,11,53.0%,–,27.0%,145.7,0.088
O=C(CSc1nc2[nH]ncc2c(=O)n1-c1ccc(Cl)c(Cl)c1)NCc1ccccc1Cl,-8.18,-12.2,–,–,–,–,48.5%,–,33.5%,128.3,0.141
CCS(=O)c1ccccc1C(=O)OCC(=O)Nc1ccc2ccccc2c1 (stereo not drawn),·,–,·,·,·,·,·,·,·,·,·
O=c1c2cc(-c3ccccc3)sc2ncn1/N=C/c1ccco1,–,–,–,–,–,–,–,–,–,·,·
COc1ccc(/C=N/NC(=O)c2cc(-c3ccccc3OC)nc3ccccc23)cc1COC(C)=O,–,-11.4,–,–,–,–,·,·,·,97.3,–
COc1ccc(OC)c(N2C(=O)CC(NNC(=O)c3ccc4c(c3)OCO4)C2=O)c1 (stereo not drawn),·,–,·,·,·,·,·,·,·,·,·
O=c1cc(N2CCCCC2)c(-c2ccccc2)nn1Cc1ccccc1Cl,-17.7,-9.07,–,–,–,–,38.0%,–,37.5%,112.3,–
COc1cccc(C(=O)NCC(c2cccs2)N2CCc3ccccc32)c1 (stereo not drawn),-17,-13.9,·,–,–,–,55.5%,–,37.0%,134.7,0.121
Cc1nn(-c2ccc3ccccc3c2)c(=O)c2ccccc12,–,-8.93,–,–,–,–,·,·,·,91.7,–
c1ccc2oc(-c3csc(NCC4CCCO4)n3)cc2c1 (stereo not drawn),–,–,–,–,–,–,–,–,–,·,·
COc1ccc(C(=O)CSc2ccc(-c3ccccc3)nn2)cc1,–,–,–,–,–,–,–,–,–,·,·
c1ccc(Cc2noc(CN3CCN(C4CCc5ccccc5C4)CC3)n2)cc1 (stereo not drawn),–,–,–,–,–,–,–,–,–,·,·
CC(C)Oc1cccc(C(=O)C2CCCN(C(=O)c3ccc4c(c3)OCO4)C2)c1 (stereo not drawn),–,–,·,–,–,–,–,–,–,·,·
N=c1c2c(-c3ccccc3)c(-c3ccccc3)n(Cc3ccco3)c2ncn1Cc1ccco1,-8.67,-14.5,–,–,–,11,54.5%,45.5%,31.0%,110.3,0.153
CCN(CC)C(=O)C1CCCN(c2ccc([N+](=O)[O-])cc2/C=N/NC(=O)c2cccc(O)c2)C1 (stereo not drawn),–,-14.3,–,–,–,–,·,·,·,90.7,–
